Experimental data from ChEMBL document CHEMBL1142147, “Action of disinfectant quaternary ammonium compounds against Staphylococcus aureus” (2007).
Calls of active or inactive are those of the source. The calls are words filed in the database; no cut-off is given here.

Tests used:
[1] = tested on: Staphylococcus aureus; experiment: Antibacterial activity against 10^5 CFU/ml Staphylococcus aureus ATCC 6538 after 48 hrs; type: functional; details: ATCC 6538, 48 h
In short: (§1)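 Spots of 5 μl inoculum (10-fold dilutions, 1 × 10⁹ to 1 × 10⁵ CFU/ml in HEPES) applied in triplicate. Incubated at 35°C and read visually at 24 and 48 h. MIC taken as no growth or <10 colonies in every spot of the triplicate.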

[2] = tested on: Staphylococcus aureus; experiment: Intracellular coagulation in Staphylococcus aureus ATCC 6538 at tested concentrations 4.5, 9, 12 and 15 ug/ml; type: functional, organism-based
[3] = tested on: Staphylococcus aureus; experiment: Loss of membrane integrity in Staphylococcus aureus ATCC 6538 at above 4.5 ug/ml; type: functional, organism-based
In short: (§2)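 Cells (final 2 × 10⁹ CFU/ml) exposed to 4.5 to 18 μg/ml biocide or HEPES at 25°C, shaken. Samples filtered (0.45 μm) at timed points up to 240 min. K⁺ measured by flame emission at 766.5 nm and 260-nm material by A260. Each expressed as percent of the maximal pool (cetrimide 1 mM; TCA extraction). Mean % leakage at 30 min plotted against concentration.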

[4] = tested on: Staphylococcus aureus; experiment: Induction of autolysis in Staphylococcus aureus ATCC 6538 at 9 ug/ml; type: functional, organism-based
In short: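 Washed cells (final 2 × 10⁹ CFU/ml) held with biocide at 9 μg/ml in HEPES at 35°C for 4 h, shaken. Then neutralized with lecithin/Tween 80, washed, and resuspended in HEPES at 35°C. Filtrates (0.45 μm) taken at 0, 2, 4, 18, 22 and 24 h and read at A260. Autolysis taken as 260-nm leakage above the TCA-extractable pool.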

[5] = tested on: Staphylococcus aureus; experiment: Reduction of cell count in Staphylococcus aureus ATCC 6538 between 6 to 18 hrs exposure; type: functional; set-up: scale not given: the % may be the effect or the level left
In short: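 Cells pre-exposed 4 h at 35°C to 9 μg/ml biocide, neutralized, washed, and held in HEPES at 35°C. Samples taken at 0 to 48 h, serially diluted, plated on TSA, incubated 18 h at 37°C and counted as CFU/ml.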

[6] = tested on: Staphylococcus aureus; experiment: Antibacterial activity against 10^9 CFU/ml Staphylococcus aureus ATCC 6538 after 48 hrs; type: functional; details: ATCC 6538, 48 h; in short: as §1
[7] = tested on: Staphylococcus aureus; experiment: Induction of membrane collapse in Staphylococcus aureus ATCC 6538 at 12 ug/ml; type: functional, organism-based; in short: as §2
[8] = tested on: Staphylococcus aureus; experiment: Antibacterial activity against 10^6 CFU/ml Staphylococcus aureus ATCC 6538 after 48 hrs; type: functional; details: ATCC 6538, 48 h; in short: as §1
[9] = tested on: Staphylococcus aureus; experiment: Antibacterial activity against 10^8 CFU/ml Staphylococcus aureus ATCC 6538 after 48 hrs; type: functional; details: ATCC 6538, 48 h; in short: as §1
[10] = tested on: Staphylococcus aureus; experiment: Antibacterial activity against 10^7 CFU/ml Staphylococcus aureus ATCC 6538 after 48 hrs; type: functional; details: ATCC 6538, 48 h; in short: as §1

Structure (SMILES): CCCCCCCCCC[N+](C)(C)CCCCCCCCCC.[Cl-] [DIDECYLDIMETHYLAMMONIUM CHLORIDE]
- MIC [1]: 0.4 µg/mL
- Activity [2]: inactive
- Activity [3]: Active
- Activity [4]: Active
- Activity [5]: 90%
- MIC [6]: 1.6 µg/mL
- Activity [7]: Active
- MIC [8]: 0.4 µg/mL
- MIC [9]: 0.6 µg/mL
- MIC [10]: 0.4 µg/mL
